From ChEMBL document CHEMBL1773058, “Synthesis of 4β-carbamoyl epipodophyllotoxins as potential antitumour agents” (2011)
Calls of active or inactive are those of the source. The calls are words filed in the database; no cut-off is given here.

Tests used:
MCF7 = assay: Growth inhibition of human MCF7 cells after 48 hrs by sulforhodamine B assay; assay type: functional; settings: MCF7, 48 h
Summary of the method: (§1)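 Cells grown in RPMI-1640 (2 mM glutamine, pH 7.4, 10% FCS, penicillin/streptomycin) at 37 °C, 5% CO2. Subconfluent cells trypsinised, used at >97% viability (trypan blue), plated and grown 24 h, then exposed to test materials 48 h in triplicate. Fixed with TCA at 4 °C for 1 h, stained 30 min with 0.4% SRB in 1% acetic acid, dye solubilised in 10 mM Tris pH 10.4, OD read at 540 nm. GI50 reported.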

PC-3 = assay: Growth inhibition of human PC3 cells after 48 hrs by sulforhodamine B assay; assay type: functional; settings: PC-3, 48 h; summary of the method: as §1
ZR-75-1 = assay: Growth inhibition of human ZR-75-1 cells after 48 hrs by sulforhodamine B assay; assay type: functional; settings: ZR-75-1, 48 h; summary of the method: as §1
A549 = assay: Growth inhibition of human A549 cells after 48 hrs by sulforhodamine B assay; assay type: functional; settings: A549, 48 h; summary of the method: as §1
HOP-62 = assay: Growth inhibition of human HOP62 cells after 48 hrs by sulforhodamine B assay; assay type: functional; settings: HOP-62, 48 h; summary of the method: as §1
COLO 205 = assay: Growth inhibition of human COLO205 cells after 48 hrs by sulforhodamine B assay; assay type: functional; settings: COLO 205, 48 h; summary of the method: as §1
A2780 = assay: Growth inhibition of human A2780 cells after 48 hrs by sulforhodamine B assay; assay type: functional; settings: A2780, 48 h; summary of the method: as §1
[1] = Growth inhibition of human DWD cells after 48 hrs by sulforhodamine B assay; assay type: functional; summary of the method: as §1
KB = assay: Growth inhibition of human KB cells after 48 hrs by sulforhodamine B assay; assay type: functional; summary of the method: as §1
SiHa = assay: Growth inhibition of human SiHa cells after 48 hrs by sulforhodamine B assay; assay type: functional; summary of the method: as §1
[2] = Growth inhibition of human Gurav cells after 48 hrs by sulforhodamine B assay; assay type: functional; summary of the method: as §1
[3] = biological target: DNA topoisomerase 2-alpha (Homo sapiens) (UniProt P11388); assay: Inhibition of topoisomerase 2 assessed as inhibition of relaxation of supercoiled pBR322 plasmid DNA at 10 uM to 1 mM by ethidium bromide staining
Summary of the method: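 Topo II relaxation reaction stopped with 10% SDS, then proteinase K treatment and extraction with chloroform/isoamyl alcohol (24:1). Products resolved on 1% agarose gel in TAE (40 mM Tris-acetate pH 8.0, 1 mM EDTA) and stained with 0.5 µg/ml ethidium bromide.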

Sequence of DNA topoisomerase 2-alpha (Homo sapiens) (P11388 whole entry): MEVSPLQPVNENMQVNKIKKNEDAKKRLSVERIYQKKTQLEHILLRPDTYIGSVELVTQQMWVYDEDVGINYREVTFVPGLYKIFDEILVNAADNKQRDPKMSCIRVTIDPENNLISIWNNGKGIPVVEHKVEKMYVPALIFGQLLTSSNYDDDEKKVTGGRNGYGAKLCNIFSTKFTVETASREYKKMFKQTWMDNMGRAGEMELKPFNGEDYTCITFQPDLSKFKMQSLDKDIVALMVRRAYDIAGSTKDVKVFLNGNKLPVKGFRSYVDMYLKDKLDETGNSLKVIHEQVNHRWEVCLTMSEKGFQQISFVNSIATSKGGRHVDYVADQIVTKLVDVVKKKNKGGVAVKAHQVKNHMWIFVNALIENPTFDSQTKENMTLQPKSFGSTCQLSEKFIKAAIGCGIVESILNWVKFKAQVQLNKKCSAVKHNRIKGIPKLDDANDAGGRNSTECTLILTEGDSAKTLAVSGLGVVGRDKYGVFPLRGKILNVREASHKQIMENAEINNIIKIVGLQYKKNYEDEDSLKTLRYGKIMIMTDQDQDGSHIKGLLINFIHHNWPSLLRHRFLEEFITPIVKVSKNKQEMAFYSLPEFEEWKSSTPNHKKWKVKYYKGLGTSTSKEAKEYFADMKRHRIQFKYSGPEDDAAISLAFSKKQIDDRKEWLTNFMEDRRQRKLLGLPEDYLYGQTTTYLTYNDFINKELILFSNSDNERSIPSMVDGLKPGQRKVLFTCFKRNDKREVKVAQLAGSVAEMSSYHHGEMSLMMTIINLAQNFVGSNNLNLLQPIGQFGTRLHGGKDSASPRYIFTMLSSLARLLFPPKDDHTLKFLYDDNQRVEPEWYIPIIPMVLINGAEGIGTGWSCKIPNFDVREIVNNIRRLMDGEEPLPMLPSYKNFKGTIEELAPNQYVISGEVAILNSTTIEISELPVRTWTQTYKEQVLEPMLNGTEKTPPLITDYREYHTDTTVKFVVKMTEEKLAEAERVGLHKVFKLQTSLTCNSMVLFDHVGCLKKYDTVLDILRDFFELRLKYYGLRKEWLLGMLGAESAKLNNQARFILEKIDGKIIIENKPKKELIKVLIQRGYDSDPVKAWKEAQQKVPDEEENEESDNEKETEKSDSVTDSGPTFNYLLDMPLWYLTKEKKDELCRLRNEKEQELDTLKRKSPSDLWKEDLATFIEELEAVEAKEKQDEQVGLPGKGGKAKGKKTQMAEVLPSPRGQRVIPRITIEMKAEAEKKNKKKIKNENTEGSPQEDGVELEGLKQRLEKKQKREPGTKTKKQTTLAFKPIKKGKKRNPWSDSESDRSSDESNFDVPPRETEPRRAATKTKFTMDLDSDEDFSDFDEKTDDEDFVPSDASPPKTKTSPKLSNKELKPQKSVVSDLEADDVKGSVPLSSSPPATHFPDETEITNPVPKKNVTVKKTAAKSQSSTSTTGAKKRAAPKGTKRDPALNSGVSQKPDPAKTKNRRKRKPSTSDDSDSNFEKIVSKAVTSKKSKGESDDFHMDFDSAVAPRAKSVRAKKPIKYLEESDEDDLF

Structure (SMILES) | GI50 (MCF7) | GI50 (PC-3) | GI50 (ZR-75-1) | GI50 (A549) | GI50 (HOP-62) | GI50 (COLO 205) | GI50 (A2780) | GI50 [1] | GI50 (KB) | GI50 (SiHa) | GI50 [2] | inhibition [3]
COc1cc([C@@H]2c3cc4c(cc3[C@@H](OC(=O)NC(C)C)[C@H]3COC(=O)[C@H]23)OCO4)cc(OC)c1OC | 190 nM | 190 nM | 150 nM | < 100 nM | 2100 nM | 2700 nM | 140 nM | < 100 nM | 180 nM | 190 nM | 160 nM | –
O=c1[nH]cc(F)c(=O)[nH]1 [FLUOROURACIL] | 2800 nM | 12000 nM | 2300 nM | 2400 nM | 4100 nM | 2800 nM | 3500 nM | 6100 nM | 5200 nM | 6300 nM | 3100 nM | –
CCCNC(=O)O[C@@H]1c2cc3c(cc2[C@@H](c2cc(OC)c(OC)c(OC)c2)[C@H]2C(=O)OC[C@@H]21)OCO3 | 2000 nM | 170 nM | 190 nM | < 100 nM | 160 nM | 2700 nM | 190 nM | 2000 nM | 2100 nM | 1200 nM | 170 nM | –
COc1cc([C@@H]2c3cc4c(cc3[C@@H](OC(=O)NCC3CC3)[C@H]3COC(=O)[C@H]23)OCO4)cc(OC)c1OC | 2300 nM | 2300 nM | 190 nM | < 100 nM | 2500 nM | 2500 nM | 2000 nM | 2000 nM | 2400 nM | 2300 nM | 180 nM | –
COc1cc([C@@H]2c3cc4c(cc3[C@@H](OC(=O)NCCc3c[nH]c5ccccc35)[C@H]3COC(=O)[C@H]23)OCO4)cc(OC)c1OC | 160 nM | 160 nM | 130 nM | < 100 nM | 2100 nM | 120 nM | 110 nM | < 100 nM | 180 nM | 1800 nM | 120 nM | Active
C#CCNC(=O)O[C@@H]1c2cc3c(cc2[C@@H](c2cc(OC)c(OC)c(OC)c2)[C@H]2C(=O)OC[C@@H]21)OCO3 | 190 nM | 160 nM | 140 nM | < 100 nM | 140 nM | 2700 nM | 160 nM | < 100 nM | 170 nM | 1900 nM | 140 nM | –
